Source: ChEMBL document CHEMBL1157206 (Bioorg Med Chem, 2008)

Key:
[1] = system: L929; assay: Growth inhibition in mouse L929 cells after 48 hrs; format: functional; design: concentration or dose not given beside the values
[2] = Cytotoxicity against human M4Beu cells by resazurin reduction test; format: functional, cell-based
Method in brief: (§1)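 Cells seeded at 5 × 10³ per well and allowed to adhere 16 h. Compounds are made up from DMSO stocks, with DMSO held at 0.5% (v/v) at every concentration, and added as a 4× solution in MEM. Continuous exposure lasts 48 h. Resazurin at 25 µg/mL in MEM without serum or phenol red is then given for 1 h at 37 °C, 5% CO₂. Fluorescence is read at ex 530/em 590 nm. IC50 comes from the blank-subtracted concentration–response curve, expressed as percent of control wells.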

[3] = system: PA-1; assay: Cytotoxicity against human PA1 cells by resazurin reduction test; format: functional, cell-based; method in brief: as §1
[4] = system: MCF7; assay: Cytotoxicity against human MCF7 cells by resazurin reduction test; format: functional, cell-based; method in brief: as §1
[5] = Cytotoxicity against human primary fibroblasts by resazurin reduction test; format: cell-based; settings: Fibroblast; method in brief: as §1
[6] = system: A549; assay: Cytotoxicity against human A549 cells by resazurin reduction test; format: functional, cell-based; method in brief: as §1
[7] = system: DLD-1; assay: Cytotoxicity against human DLD1 cells by resazurin reduction test; format: functional, cell-based; method in brief: as §1
[8] = system: L929; assay: Effect on oxidative stress in mouse L929 cells assessed as ROS production at 25 uM after 4 hrs by 2',7'-dichlorofluorescein-diacetate assay; format: functional
Method in brief: (§2)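 L929 cells seeded at 5 × 10³ per well and grown 48 h to about 90% confluence. Cells are loaded with 20 µM DCFH-DA in HBSS/15 mM Hepes pH 7.4 for 1 h at 37 °C, washed, then treated in the same buffer at 37 °C. Fluorescence is read after 4 h at 485/530 nm and expressed as percent of control. Above 150% counts as significant; 100 µM tert-butyl hydroperoxide serves as positive control.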

[9] = system: PC-3; assay: Cytotoxicity against human PC3 cells by resazurin reduction test; format: functional, cell-based; method in brief: as §1
[10] = system: L929; assay: Effect on oxidative stress in mouse L929 cells assessed as cytolysis at 50 uM after 4 hrs by calcein-AM assay; format: functional
Method in brief: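 L929 cells seeded at 5 × 10³ per well and grown 48 h to about 90% confluence. Cells are washed with HBSS/Hepes, then exposed 4 h at 37 °C in complete medium with 0.5% DMSO vehicle, in triplicate. Tween 80 is the lysis control. Detached cells are checked by microscopy, then 4 µM calcein-AM is added for 1 h and read at ex 485/em 530 nm. Percent intact cells = (sample − 100%-lysis background)/(vehicle − background) × 100.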

[11] = system: L929; assay: Effect on oxidative stress in mouse L929 cells assessed as glutathione depletion at 50 uM after 4 hrs; format: functional
Method in brief: (§3)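 L929 cells seeded at 5 × 10³ per well and grown 48 h to about 90% confluence. Treatment runs in HBSS/15 mM Hepes pH 7.4 for 4 h at 37 °C. Cells are then washed and incubated 15 min with 7.5 µM monochlorobimane before the fluorescence read. Depletion counts as significant below 80% of control. Positive control is 100 µM diethylmaleate.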

[12] = system: L929; assay: Effect on oxidative stress in mouse L929 cells assessed as ROS production at 6.25 uM after 4 hrs by 2',7'-dichlorofluorescein-diacetate assay; format: functional; method in brief: as §2
[13] = system: L929; assay: Effect on oxidative stress in mouse L929 cells assessed as ROS production at 12.5 uM after 4 hrs by 2',7'-dichlorofluorescein-diacetate assay; format: functional; method in brief: as §2
[14] = system: L929; assay: Effect on oxidative stress in mouse L929 cells assessed as glutathione depletion at 6.25 uM after 4 hrs; format: functional; method in brief: as §3

Row | Compound | inhibition (INH) [1] [%] | IC50 [2] [µM] | IC50 [3] [µM] | IC50 [4] [µM] | IC50 [5] [µM] | IC50 [6] [µM] | IC50 [7] [µM] | Activity [8] | IC50 [9] [µM] | Activity [10] | Activity [11] | Activity [12] | Activity [13] | Activity [14]
1 | CC(=O)OC[C@H]1O[C@@H](NC(=O)CNC(=O)CCCc2ccc(N(CCCl)CCCl)cc2)[C@H](F)[C@@H](OC(C)=O)[C@@H]1OC(C)=O | 70 | 6.8 | 1 | 8 | 4.1 | 5 | 4 | >=150% | 10 |  |  |  |  | 
2 | CC(=O)OC[C@H]1O[C@@H](Oc2ccc(NC(=O)CNC(=O)CCCc3ccc(N(CCCl)CCCl)cc3)cc2)[C@H](F)[C@@H](OC(C)=O)[C@@H]1OC(C)=O | 40 | 14 | 1.6 | 14 | 16 | 10 | 6 |  | 8 |  |  |  |  | 
3 | CC(=O)OC[C@H]1O[C@@H](NC(=O)c2ccc(NC(=O)CCCc3ccc(N(CCCl)CCCl)cc3)cc2)[C@H](F)[C@@H](OC(C)=O)[C@@H]1OC(C)=O | 50 | 7 | 0.3 | 5 | 4 | 2.7 | 3 |  | 1.4 | <=80% | <=80% |  |  | 
4 | CC(=O)OC[C@H]1O[C@@H](NC(=O)CCCNC(=O)CCCc2ccc(N(CCCl)CCCl)cc2)[C@H](F)[C@@H](OC(C)=O)[C@@H]1OC(C)=O | 50 | 9 | 0.27 | 12 | 4.1 | 13 | 9 |  | 3 |  |  | >=150% |  | 
5 | CC(=O)OC[C@H]1O[C@@H](NC(=O)NCCCc2ccc(N(CCCl)CCCl)cc2)[C@H](F)[C@@H](OC(C)=O)[C@@H]1OC(C)=O | 40 | 27 | 0.6 | 26.4 | 13 | 8 | 7 |  | 4 |  |  |  | >=150% | 
6 | CC(=O)OC[C@H]1O[C@@H](Oc2ccc(NC(=O)CCCc3ccc(N(CCCl)CCCl)cc3)cc2)[C@H](F)[C@@H](OC(C)=O)[C@@H]1OC(C)=O |  | > 50 | 0.76 | 26 | > 50 | 1.9 | 10 |  | 11 |  |  |  |  | <=80%
7 | O=C(O)CCCc1ccc(N(CCCl)CCCl)cc1 [CHLORAMBUCIL] | 30 | > 100 | 2.8 | > 100 | 99 | 43 | 47 |  |  |  |  | >=150% |  | <=80%
8 | CC(=O)OC[C@H]1O[C@@H](NC(=O)CCNC(=O)CCCc2ccc(N(CCCl)CCCl)cc2)[C@H](F)[C@@H](OC(C)=O)[C@@H]1OC(C)=O | 50 | 15 | 0.24 | 13 | 7 | 9.2 | 11 |  | 3.7 |  | <=80% |  |  | 
9 | CC(=O)OC[C@H]1O[C@@H](NC(=O)CCCc2ccc(N(CCCl)CCCl)cc2)[C@H](F)[C@@H](OC(C)=O)[C@@H]1OC(C)=O |  | 27 | 1.3 | 27 | 11 | 5.4 | 7.1 |  | 4.4 |  |  |  |  | 
